Data as given in ChEMBL document CHEMBL2176991 (J Med Chem, 2012).
Active and inactive are the calls of the source. The rule behind the calls is not given here. Square brackets hold non-standard residues; d marks the D form. Peptide text beside a SMILES is read from it. * marks the point of attachment. X4 = O=C1OC2(c3ccc(O)cc3Oc3cc(O)ccc32)c2cccc(NC(=S)*)c21; βAla = NCCC(=O)O

How the values were obtained:
Furin = Furin (Homo sapiens, UniProt P09958); test: Competitive inhibition of human recombinant furin expressed in Drosophila S2 cells using pyroGlu-Arg-Val-Lys-Arg-methyl-coumaryl-7-amide as substrate at pH 7.5 after 60 mins by spectrofluorometric analysis
Furin, sequence (P09958 whole entry): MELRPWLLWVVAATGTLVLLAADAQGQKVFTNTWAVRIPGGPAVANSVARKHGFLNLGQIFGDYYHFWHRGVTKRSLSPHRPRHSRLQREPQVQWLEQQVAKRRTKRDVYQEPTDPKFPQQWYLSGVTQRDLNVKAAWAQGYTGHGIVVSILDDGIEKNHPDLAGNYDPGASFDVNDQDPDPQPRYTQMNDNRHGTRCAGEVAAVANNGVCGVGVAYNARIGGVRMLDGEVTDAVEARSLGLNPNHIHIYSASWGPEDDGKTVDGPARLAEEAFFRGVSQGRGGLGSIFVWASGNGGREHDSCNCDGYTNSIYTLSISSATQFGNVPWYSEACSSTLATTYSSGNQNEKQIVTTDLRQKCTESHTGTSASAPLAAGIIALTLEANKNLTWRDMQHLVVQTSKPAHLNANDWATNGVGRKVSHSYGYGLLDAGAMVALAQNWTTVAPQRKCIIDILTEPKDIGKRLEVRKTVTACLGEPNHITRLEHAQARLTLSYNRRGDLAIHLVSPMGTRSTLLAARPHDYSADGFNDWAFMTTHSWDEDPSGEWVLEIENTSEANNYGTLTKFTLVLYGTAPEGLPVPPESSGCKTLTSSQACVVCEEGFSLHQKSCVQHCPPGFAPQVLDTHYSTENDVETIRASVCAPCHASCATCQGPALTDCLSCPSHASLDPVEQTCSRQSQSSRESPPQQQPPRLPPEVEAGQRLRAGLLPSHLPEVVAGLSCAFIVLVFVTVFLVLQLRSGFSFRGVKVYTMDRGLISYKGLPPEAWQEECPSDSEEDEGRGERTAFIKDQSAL
Outline: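 Recombinant soluble human furin from S2 medium, tested in 100 mM Hepes pH 7.5, 1 mM CaCl₂, 1 mM β-mercaptoethanol, 1.8 mg/mL BSA; substrate 100 μM, 37 °C, 60 min, kinetic fluorescence read. Inhibitors added at decreasing concentrations. Ki derived from IC50 by Cheng–Prusoff using Km 4.61 μM; three independent experiments.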

[1] = biological target: T1, Proprotein convertase subtilisin/kexin type 6 (Homo sapiens, UniProt P29122); test: Competitive inhibition of human recombinant PACE4 expressed in Drosophila S2 cells using pyroGlu-Arg-Val-Lys-Arg-methyl-coumaryl-7-amide as substrate at pH 6.5 after 60 mins by spectrofluorometric analysis
T1 sequence (P29122 whole entry): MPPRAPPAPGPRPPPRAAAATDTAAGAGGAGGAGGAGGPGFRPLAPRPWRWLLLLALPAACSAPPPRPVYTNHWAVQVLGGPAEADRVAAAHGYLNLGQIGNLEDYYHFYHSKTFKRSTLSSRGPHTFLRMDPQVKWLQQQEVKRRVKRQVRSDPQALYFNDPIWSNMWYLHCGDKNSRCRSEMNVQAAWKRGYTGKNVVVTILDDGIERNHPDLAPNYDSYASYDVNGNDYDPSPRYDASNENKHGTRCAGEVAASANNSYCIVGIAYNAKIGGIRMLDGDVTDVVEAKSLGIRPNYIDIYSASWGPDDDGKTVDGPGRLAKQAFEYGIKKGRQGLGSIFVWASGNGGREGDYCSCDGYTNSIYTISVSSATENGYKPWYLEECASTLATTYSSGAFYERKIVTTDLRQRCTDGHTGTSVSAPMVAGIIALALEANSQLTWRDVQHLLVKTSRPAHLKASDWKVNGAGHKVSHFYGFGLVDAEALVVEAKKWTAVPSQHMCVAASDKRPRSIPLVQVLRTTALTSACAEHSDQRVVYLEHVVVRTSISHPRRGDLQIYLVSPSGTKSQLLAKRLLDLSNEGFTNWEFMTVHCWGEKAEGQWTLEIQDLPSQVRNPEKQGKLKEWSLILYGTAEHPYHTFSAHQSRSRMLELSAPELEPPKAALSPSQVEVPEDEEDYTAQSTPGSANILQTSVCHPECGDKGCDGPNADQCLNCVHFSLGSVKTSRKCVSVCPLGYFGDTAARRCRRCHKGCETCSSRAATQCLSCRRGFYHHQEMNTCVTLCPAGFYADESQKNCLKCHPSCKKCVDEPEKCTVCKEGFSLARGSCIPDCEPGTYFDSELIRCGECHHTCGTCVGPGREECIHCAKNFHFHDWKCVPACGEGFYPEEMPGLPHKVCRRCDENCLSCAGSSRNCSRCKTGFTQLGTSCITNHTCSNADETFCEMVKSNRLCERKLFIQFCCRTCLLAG
Outline: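 Soluble human PACE4 purified from S2 conditioned medium, assayed in 20 mM Bis-Tris pH 6.5, 1 mM CaCl₂, 1.8 mg/mL BSA with 100 μM substrate, 37 °C, 60 min. Real-time fluorescence read; inhibitors added at decreasing concentrations. Ki from IC50 by Cheng–Prusoff, Km 3.5 μM. Means of three independent experiments.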

DU-145 [2] = test: Cytotoxicity against human DU145 cells assessed as growth inhibition after 72 hrs by MTT assay; type: functional, cell-based; conditions: DU-145, 72 h
Outline: (§1)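 Cells plated in 96-well format: DU145 and PC3 at 1500/well, LNCaP at 2500/well on poly-lysine. After 24 h, medium was changed and peptide added for 72 h in RPMI 1640 (5% FBS for DU145, 10% for LNCaP and PC3). MTT at 1 mg/mL final for 4 h (DU145, LNCaP) or 6 h (PC3). Formazan dissolved in 2-propanol-HCl and signal normalized to vehicle (water, 0.1% DMSO). IC50 from curve fitting.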

[3] = Stability of the compound in presence of aminopeptidase; type: ADME
LNCaP [4] = test: Cell cycle arrest in human LNCAP cells assessed as accumulation at G0/G1 phase after 96 hrs by propidium iodide staining-based FACS flow cytometric analysis
LNCaP [5] = test: Cell cycle arrest in human LNCAP cells assessed as accumulation at S phase at 200 uM after 96 hrs by propidium iodide staining-based FACS flow cytometric analysis (reference value: 15.6 +/- 1.3 %); type: functional
LNCaP [6] = test: Cell cycle arrest in human LNCAP cells assessed as accumulation at sub G1 phase at 200 uM after 96 hrs by propidium iodide staining-based FACS flow cytometric analysis (reference value: 0.3 +/- 0.2 %); type: functional
LNCaP [7] = test: Cell cycle arrest in human LNCAP cells assessed as accumulation at S phase at 100 uM after 96 hrs by propidium iodide staining-based FACS flow cytometric analysis (reference value: 15.6 +/- 1.3 %); type: functional
LNCaP [8] = test: Cell cycle arrest in human LNCAP cells assessed as decrease in accumulation at S phase after 96 hrs by propidium iodide staining-based FACS flow cytometric analysis; type: functional
LNCaP [9] = test: Cell cycle arrest in human LNCAP cells assessed as accumulation at G2/M phase at 200 uM after 96 hrs by propidium iodide staining-based FACS flow cytometric analysis (reference value: 10.1 +/- […]); type: functional
PC-3 = test: Cytotoxicity against human PC3 cells assessed as growth inhibition after 72 hrs by MTT assay; type: functional, cell-based; outline: as §1
LNCaP [10] = test: Cell cycle arrest in human LNCAP cells assessed as accumulation at G0/G1 phase at 100 uM after 96 hrs by propidium iodide staining-based FACS flow cytometric analysis (reference value: 74.3 +/- 0.1 %); type: functional
LNCaP [11] = test: Cytotoxicity against human LNCAP cells assessed as growth inhibition after 72 hrs by MTT assay; type: functional, cell-based; outline: as §1
Homo sapiens = species: Homo sapiens; test: Selectivity ratio of Ki for human recombinant furin to Ki for human recombinant PACE4
DU-145 [12] = test: Cellular uptake in human DU145 cells at 10 uM after 1 hr by propidium iodide staining-based FACS flow cytometric analysis; type: ADME, cell-based; conditions: du-145, 1 h
Outline: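 DU145 cells (4 × 10⁵) incubated 1 h with 10 μM FITC-labeled peptide in serum-free RPMI, then pelleted and washed twice with 0.05% trypsin for 5 min at 37 °C to strip membrane-bound label. Propidium iodide (10 μg/mL, 2 min) used to exclude cells with damaged membranes. At least 10000 events acquired by FACS; uptake reported as geometric mean fluorescence.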

SMILES | Ki (Furin) [nM] | Ki [1] [nM] | Ratio Ki (Homo sapiens) | further results
CC(=O)N[C@@H](CC(C)C)C(=O)N[C@@H](CC(C)C)C(=O)N[C@@H](CCCN=C(N)N)C(=O)N[C@H](C(=O)N[C@@H](CCCCN)C(=O)N[C@@H](CCCN=C(N)N)C(N)=O)C(C)C | 900 | 240 |  | 
CC(=O)N[C@@H](CC(C)C)C(=O)N[C@@H](CC(C)C)C(=O)N[C@@H](CC(C)C)C(=O)N[C@@H](CCCN=C(N)N)C(=O)N[C@H](C(=O)N[C@@H](CCCCN)C(=O)N[C@@H](CCCN=C(N)N)C(N)=O)C(C)C | 400 | 18 |  | 
CC(=O)OCCOCCOCCOCCOCCOCCOCCOCCN[C@@H](CC(C)C)C(=O)N[C@@H](CC(C)C)C(=O)N[C@@H](CC(C)C)C(=O)N[C@@H](CC(C)C)C(=O)N[C@@H](CCCNC(=N)N)C(=O)N[C@H](C(=O)N[C@@H](CCCCN)C(=O)N[C@@H](CCCNC(=N)N)C(N)=O)C(C)C | 480 | 19 |  | IC50 (DU-145 [2]): > 500000 nM
CC(=O)CCCCCCCCN[C@@H](CC(C)C)C(=O)N[C@@H](CC(C)C)C(=O)N[C@@H](CC(C)C)C(=O)N[C@@H](CC(C)C)C(=O)N[C@@H](CCCNC(=N)N)C(=O)N[C@H](C(=O)N[C@@H](CCCCN)C(=O)N[C@@H](CCCNC(=N)N)C(N)=O)C(C)C | 500 | 23 |  | IC50 (DU-145 [2]): 80000 nM
CC(=O)N[C@H](CC(C)C)C(=O)N[C@@H](CC(C)C)C(=O)N[C@@H](CC(C)C)C(=O)N[C@@H](CC(C)C)C(=O)N[C@@H](CCCN=C(N)N)C(=O)N[C@H](C(=O)N[C@@H](CCCCN)C(=O)N[C@@H](CCCN=C(N)N)C(N)=O)C(C)C |  |  |  | Stability [3]: Stable
CC(=O)N[C@H](CC(C)C)C(=O)N[C@@H](CC(C)C)C(=O)N[C@@H](CC(C)C)C(=O)N[C@@H](CC(C)C)C(=O)N[C@@H](CCCNC(=N)N)C(=O)N[C@H](C(=O)N[C@@H](CCCCN)C(=O)N[C@@H](CCCNC(=N)N)C(N)=O)C(C)C |  |  |  | Activity (LNCaP [4]): Dose-dependent effect; Activity (LNCaP [5]): 8.4%; Activity (LNCaP [6]): 11.8%; Activity (LNCaP [7]): 11.8%; Activity (LNCaP [8]): Dose-dependent effect; Activity (LNCaP [9]): 8.3%
CC(=O)N[C@@H](CC(C)C)C(=O)N[C@@H](CC(C)C)C(=O)N[C@@H](CC(C)C)C(=O)N[C@@H](CC(C)C)C(=O)N[C@@H](CCCNC(=N)N)C(=O)N[C@H](C(=O)N[C@@H](CCCCN)C(=O)N[C@@H](CCCNC(=N)N)C(N)=O)C(C)C (Ac-LLLLRVKR-NH2) |  |  |  | Activity (LNCaP [4]): Dose-dependent effect; Activity (LNCaP [5]): 9.3%; growth inhibition (GI) (PC-3): inactive; Activity (LNCaP [10]): 79.7%; Activity (LNCaP [8]): Dose-dependent effect
CC(=O)N[C@@H](CC(C)C)C(=O)N[C@@H](CC(C)C)C(=O)N[C@@H](CC(C)C)C(=O)N[C@@H](CC(C)C)C(=O)N[C@@H](CCCNC(=N)N)C(=O)N[C@H](C(=O)N[C@@H](CCCCN)C(=O)N[C@H](CCCNC(=N)N)C(N)=O)C(C)C (Ac-LLLLRVK[dR]-NH2) |  |  |  | IC50 (LNCaP [11]): 390000 nM; IC50 (DU-145 [2]): 440000 nM
C[C@H](N)C(=O)N[C@@H](CCCCN)C(=O)N[C@@H](CCCNC(=N)N)C(=O)N[C@@H](CCCNC(=N)N)C(=O)N[C@H](C(=O)N[C@@H](CCCCN)C(=O)N[C@@H](CCCNC(=N)N)C(=O)O)[C@@H](C)O (H-AKRRTKR-OH) |  | 0.4 | 4.2 | 
N=C(N)NCCC[C@H](NC(=O)[C@H](CCCCN)NC(=O)[C@H](CO)NC(=O)[C@H](CCCNC(=N)N)NC(=O)[C@H](CCC(=O)O)NC(=O)[C@H](CCCCN)NC(=O)[C@@H](N)CCC(=O)O)C(=O)O (H-EKERSKR-OH) |  |  | 1.3 | 
NCCCC[C@H](NC(=O)[C@H](CCCCN)NC(=O)[C@H](CCCN=C(N)N)NC(=O)[C@H](CC(=O)O)NC(=O)[C@H](Cc1ccccc1)NC(=O)CN)C(=O)N[C@@H](CCCN=C(N)N)C(=O)O (H-GFDRKKR-OH) | > 1000 | > 1000 |  | 
N=C(N)NCCC[C@H](NC(=O)[C@H](CCCCN)NC(=O)[C@H](CCCCN)NC(=O)[C@H](CCCNC(=N)N)NC(=O)[C@H](CC(=O)O)NC(=O)[C@H](Cc1ccccc1)NC(=O)CN)C(=O)O (H-GFDRKKR-OH) |  |  | 1 | 
CC(C)C[C@H](NC(=O)[C@@H](N)CC(C)C)C(=O)N[C@@H](CCCNC(=N)N)C(=O)N[C@@H](CCCNC(=N)N)C(=O)N[C@@H](C)C(=O)N[C@@H](CCCCN)C(=O)N[C@@H](CCCNC(=N)N)C(=O)O (H-LLRRAKR-OH) |  | 0.34 | 36 | 
CC(C)C[C@H](N)C(=O)N[C@@H](CCCN=C(N)N)C(=O)N[C@@H](CCCN=C(N)N)C(=O)N[C@@H](CCCN=C(N)N)C(=O)N[C@H](C(=O)N[C@@H](CCCCN)C(=O)N[C@@H](CCCN=C(N)N)C(=O)O)C(C)C (H-LRRRVKR-OH) | 9 | 7 |  | 
CC(C)C[C@H](N)C(=O)N[C@@H](CCCNC(=N)N)C(=O)N[C@@H](CCCNC(=N)N)C(=O)N[C@@H](CCCNC(=N)N)C(=O)N[C@H](C(=O)N[C@@H](CCCCN)C(=O)N[C@@H](CCCNC(=N)N)C(=O)O)C(C)C (H-LRRRVKR-OH) |  |  | 1.3 | 
CC(C)[C@H](N)C(=O)N[C@@H](CCCCN)C(=O)N[C@@H](CCCCN)C(=O)N[C@@H](CCCNC(=N)N)C(=O)N[C@H](C(=O)N[C@@H](CCCCN)C(=O)N[C@@H](CCCNC(=N)N)C(=O)O)[C@@H](C)O (H-VKKRTKR-OH) |  |  | 2.2 | 
CC(C)[C@H](N)C(=O)N[C@@H](CCCCN)C(=O)N[C@@H](CCCN=C(N)N)C(=O)N[C@@H](CCCN=C(N)N)C(=O)N[C@H](C(=O)N[C@@H](CCCCN)C(=O)N[C@@H](CCCN=C(N)N)C(=O)O)C(C)C (H-VKRRVKR-OH) |  | 2 |  | 
CC(C)[C@H](N)C(=O)N[C@@H](CCCCN)C(=O)N[C@@H](CCCNC(=N)N)C(=O)N[C@@H](CCCNC(=N)N)C(=O)N[C@H](C(=O)N[C@@H](CCCCN)C(=O)N[C@@H](CCCNC(=N)N)C(=O)O)C(C)C (H-VKRRVKR-OH) |  |  | 2.7 | 
CC(C)C[C@H](NC(=O)CCNC(=S)Nc1cccc2c1C(=O)OC21c2ccc(O)cc2Oc2cc(O)ccc21)C(=O)N[C@@H](CC(C)C)C(=O)N[C@@H](CC(C)C)C(=O)N[C@@H](CC(C)C)C(=O)N[C@@H](CCCNC(=N)N)C(=O)N[C@H](C(=O)N[C@@H](CCCCN)C(=O)N[C@@H](CCCNC(=N)N)C(N)=O)C(C)C ({X4-βAla}-LLLLRVKR-NH2) |  |  |  | Drug uptake (DU-145 [12]): Active
